Results taken from publication PMC3158287 (Nature chemical biology, 2011).
Residue numbers refer to the chain shown, from its start.

Experiments:
[1] = target: T1, OSBP^M446W (Homo sapiens, UniProt P22059, M446W); experiment: [3H]25-OHC binding assay, OSBP M446W mutant
T1 sequence (P22059 1-807 M446W): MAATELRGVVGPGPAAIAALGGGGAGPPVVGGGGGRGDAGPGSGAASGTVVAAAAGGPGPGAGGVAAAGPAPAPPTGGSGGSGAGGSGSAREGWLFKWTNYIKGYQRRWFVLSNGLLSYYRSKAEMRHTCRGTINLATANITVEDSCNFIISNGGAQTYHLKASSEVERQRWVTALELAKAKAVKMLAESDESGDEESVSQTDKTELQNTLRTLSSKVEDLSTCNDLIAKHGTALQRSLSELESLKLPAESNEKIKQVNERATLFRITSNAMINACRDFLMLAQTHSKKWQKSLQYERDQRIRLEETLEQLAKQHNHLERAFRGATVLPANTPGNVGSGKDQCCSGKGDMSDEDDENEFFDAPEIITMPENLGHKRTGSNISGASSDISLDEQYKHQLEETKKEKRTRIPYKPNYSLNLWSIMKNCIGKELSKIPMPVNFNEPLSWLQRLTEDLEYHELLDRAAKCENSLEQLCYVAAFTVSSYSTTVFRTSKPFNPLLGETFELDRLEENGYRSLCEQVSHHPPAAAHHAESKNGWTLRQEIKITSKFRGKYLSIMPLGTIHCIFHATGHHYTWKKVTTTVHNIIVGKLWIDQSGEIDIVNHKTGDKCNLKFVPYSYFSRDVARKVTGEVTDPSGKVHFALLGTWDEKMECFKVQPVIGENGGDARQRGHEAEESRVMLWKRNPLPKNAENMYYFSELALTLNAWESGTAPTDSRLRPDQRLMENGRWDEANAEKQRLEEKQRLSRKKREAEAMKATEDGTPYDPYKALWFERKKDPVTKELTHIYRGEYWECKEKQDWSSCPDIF

[2] = target: T2, OSBP^V582M (Homo sapiens, UniProt P22059, V582M); experiment: [3H]25-OHC binding assay, OSBP V582M mutant
T2 sequence (P22059 1-807 V582M): T1 sequence (P22059 1-807 M446W) with W446M, V582M

[3] = target: T3, OSBP (Homo sapiens, UniProt P22059); experiment: OSBP protein levels by western blotting; assay type: cell-based; settings: HCT-116 cells
T3 sequence (P22059 1-807): T1 sequence (P22059 1-807 M446W) with W446M
In short: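 HCT-116 cells were treated with test compound at 50 nM or 10 nM over a time course including 24 h. Some samples also received proteasome inhibitor MG-132 or lactacystin. OSBP was measured by western blotting with polyclonal rabbit anti-OSBP (N-terminus) antibody. Data are n = 3, compared with vehicle-treated cells by two-tailed Student's t-test.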

[4] = tested on: sphingomyelin biosynthesis in CHO-K1 cells; experiment: Sphingomyelin biosynthesis, [3H]serine pulse labeling, CHO-K1; assay type: cell-based, Chinese hamster; settings: CHO-K1 cells
[5] = tested on: human cancer cell lines; assay type: cell-based
[6] = tested on: HCT-116 p21^−/− cells; experiment: Cell viability assay, HCT-116 p21-/-; assay type: cell-based, human; settings: GI50 after 48 h
In short: (§1)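 HCT-116 p21+/+ and p21−/− cells were seeded in 96-well plates and rested 24 h. A time-zero plate was read with CellTiter-Blue (resazurin) after 90 min at 37 °C, fluorescence 544 nm ex / 590 nm em. Serially diluted test compound was added as 4× solution. Viability was re-read at 48 h and GI50 derived. For coadministration, 10 μM 25-OHC was added with test compound at 250 nM or 10 nM.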

[7] = tested on: HCT-116 p21^−/− cells stably transfected with shOSBP or shNT; experiment: OSBP shRNA knockdown and dose-shift experiment; assay type: cell-based, human; settings: 72 h
In short: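 HCT-116 p21−/− cells were stably transfected with OSBP-targeting or nontargeting shRNA in the pSIREN-RetroQ vector. […] Values are mean ± s.d. of 3–4 experiments, compared with shNT cells by two-tailed Student's t-test.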

[8] = tested on: HeLa cells overexpressing wild-type OSBP; experiment: Overexpression-viability assay, wild-type OSBP-Myc-His; assay type: cell-based, human; settings: 48 h, versus lacZ
[9] = tested on: HeLa cells overexpressing ORP4L; experiment: Overexpression-viability assay, ORP4L-Myc-His; assay type: cell-based, human; settings: 48 h, versus lacZ
[10] = tested on: HCT-116 cells; experiment: Suppression of antiproliferative activity by 25-OHC coadministration; assay type: cell-based, human
In short: as §1

[11] = target: T3, OSBP; experiment: OSBP localization by immunofluorescence microscopy, HCT-116; assay type: cell-based; settings: HCT-116 cells, 4 h; 5 μM schweinfurthin A, 10 nM OSW-1, 20 nM cephalostatin 1
In short: (§2)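 Cells on coverslips were grown 72 h, then given test compound or vehicle (4 h for HCT-116). They were fixed 10 min in 3.7% formaldehyde/PBS and permeabilised 5 min in 0.5% Triton X-100. Blocking used Image-iT FX, then 1% BSA/PBS. Rabbit anti-OSBP (N-terminus) and mouse anti-p230 were applied overnight at 4 °C, then Alexa Fluor secondaries for 60 min with Hoechst 33258. Imaging was by confocal microscopy.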

[12] = target: T3, OSBP; experiment: OSBP localization by immunofluorescence microscopy, A549; assay type: cell-based; settings: A549 cells
In short: as §2

[13] = tested on: CERT; experiment: CERT protein amount in treated cells; assay type: cell-based, human; settings: GI90 concentration, HCT-116 or A549 cells
[14] = tested on: human cancer cell lines; settings: cited from earlier work
[15] = tested on: HCT-116 p21^−/− cells; settings: cited from earlier work

SMILES: C[C@H](CCCC(C)(C)O)[C@H]1CC[C@H]2[C@@H]3CC=C4C[C@@H](O)CC[C@]4(C)[C@H]3CC[C@]12C [25-OHC, 25-hydroxycholesterol, reference compound]
- Kd [1]: 41 nM
- Kd [2]: 82 nM
- Effect on OSBP levels (compound alone) ([3]; 25-OHC 10 μM): did not affect OSBP levels
- Increase in the biosynthesis of sphingomyelin ([4]; 5 μM, 6 h): approximately four
- Effect on sphingomyelin biosynthesis ([4]; GI90 dose (15 μM)): robust stimulation
- Cytotoxicity [5]: not cytotoxic at concentrations up to 10 μM

SMILES: C[C@@H]1[C@]2(O[C@H]3C=C4[C@@H]5CC[C@H]6Cc7nc8c(nc7C[C@]6(C)[C@H]5C[C@@H](O)[C@]4(C)[C@]31O)C[C@@H]1CC[C@H]3C4=CC[C@@H]5[C@H](C)[C@@]6(OC[C@]45C(=O)C[C@@H]3[C@@]1(C)C8)OC(C)(C)C[C@H]6O)O[C@](C)(CO)C[C@H]2O [cephalostatin 1, Cephalostatin 1]
- Ki [1]: 31 nM
- Ki [2]: 31 nM
- p21^−/− selectivity of growth inhibition (HCT-116 p21^−/− versus wild-type) [6]: selectively growth-inhibitory
- Sensitization by OSBP shRNA knockdown (GI50 shift shOSBP vs shNT) [7]: four
- Desensitization factor by OSBP overexpression (relative GI30) [8]: 2–5
- Desensitization factor by ORP4L overexpression (relative GI30) [9]: 2–5
- Effect of 10 μM 25-OHC coadministration on growth inhibition ([10]; HCT-116 cells, 250 nM cephalostatin 1 or 10 nM OSW-1): nearly complete desensitization
- inhibition at 0.25 µM ([10]; Homo sapiens, HCT-116, 48 h, read-out: Growth inhibition when administered alone): > 75%
- OSBP localization [11]: partially localize to the plasma membrane
- OSBP localization [12]: dispersal or vesiculation of OSBP
- Reduction in OSBP protein levels ([3]; 50 nM, 24 h): approximately 75%
- Amount of CERT protein [13]: not affected
- GI50 (half-maximal inhibitory concentration) [14]: nanomolar range

SMILES: CC(/C=C/C=C(C)/C=C/C=C(\C)C(=O)O)=C1/C(=O)C[C@H]2[C@@]3(C)CCC(=O)C(C)(C)[C@@H]3CC[C@]12C [stellettin E]
- Times more growth-inhibitory to HCT-116 p21^−/− cells than to HCT-116 wild-type cells [15]: 117 times
